Results on 8 compounds are retold here after ChEMBL document CHEMBL1141516, “2-Aminotetralones: novel inhibitors of MurA and MurZ” (Bioorg Med Chem Lett, 2008).

Assay [1] in a line: Inhibition of Escherichia coli MurA. In a few lines:
(§1)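 Poly(His)-tagged MurA from E. coli BL21 Star (DE3) (0.1 mM IPTG, 18 °C, 24 h), purified by Co2+ affinity and gel filtration. At 25 °C, a 2-fold inhibitor series went to 33.3 µg/mL enzyme preincubated 10 min in 50 mM Tris-HCl pH 7.8 with UDP-GlcNAc. PEP started a 30 min reaction. Phosphate was read by malachite green-molybdate at A660 against standards. Means of four experiments ± SD.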

Assay [2] in a line: Inhibition of Staphylococcus aureus MurA. Summed up:
as §1

Assay [3] can be described thus: Inhibition of Staphylococcus aureus MurZ. In a few lines:
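Poly(His)-tagged MurZ was expressed in E. coli BL21 Star (DE3) by autoinduction and purified by Co2+ affinity and gel filtration. At 25 °C, a 2-fold inhibitor series was added to enzyme preincubated 10 min in 50 mM Tris-HCl pH 7.8 with UDP-GlcNAc. PEP started a 30 min reaction. Released phosphate was read by malachite green-molybdate at A660 against phosphate standards. Means of three experiments ± SD.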

A short description of assay [4]: Antibacterial activity against Escherichia coli JM109. In kind it is functional.
A short description of assay [5]: Antibacterial activity against Staphylococcus aureus SH1000. It counts as functional.
For assay [6], the system named is UDP-N-acetylglucosamine 1-carboxyvinyltransferase (Escherichia coli K-12), P0A749 [C115D]. Nature of the assay: Inhibition of Escherichia coli MurA C115D mutant. Summed up:
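Purified E. coli MurA C115D mutant protein was tested with inhibitor at up to 120 µM.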

Assay [7] can be described thus: Inhibition of MDH.
A short description of assay [8]: Inhibition of chymotrypsin.

SMILES strings stand for the structures. In brackets after ≈: the same amount, converted by molar mass. Activity calls are given as the source filed them. No cut-off for these calls is given here. Bounds are passed on as bounds.

Chain of UDP-N-acetylglucosamine 1-carboxyvinyltransferase (Escherichia coli K-12), P0A749 [C115D] (P0A749 whole entry C115D): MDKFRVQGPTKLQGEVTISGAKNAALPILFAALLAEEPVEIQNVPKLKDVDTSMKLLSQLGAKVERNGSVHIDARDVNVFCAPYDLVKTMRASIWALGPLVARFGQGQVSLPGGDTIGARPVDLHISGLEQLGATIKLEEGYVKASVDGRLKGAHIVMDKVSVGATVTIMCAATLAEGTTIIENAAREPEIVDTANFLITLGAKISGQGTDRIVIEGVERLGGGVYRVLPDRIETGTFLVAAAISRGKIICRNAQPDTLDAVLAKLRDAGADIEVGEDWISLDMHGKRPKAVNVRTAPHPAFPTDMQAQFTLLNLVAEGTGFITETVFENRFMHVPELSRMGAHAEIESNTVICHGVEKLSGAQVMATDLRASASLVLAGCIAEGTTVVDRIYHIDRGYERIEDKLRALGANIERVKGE

On to `COc1cc2c(cc1OC)C(=O)C(N1CCN(CCO)CC1)CC2.Cl.Cl` (stereo not given), for which the IC50 in assay [1] was 3.13 µM; in assay [2] it was 17.4 µM; in assay [3] it was 18.8 µM. Besides, the minimum inhibitory concentration (MIC) was 256 µg/mL in assay [4] and 128 µg/mL in assay [5]. In addition, the result in assay [6], in assay [7] and in assay [8] was inactive.

Turning to `CN1CCN(C2CCc3ccccc3C2=O)CC1.Cl.Cl` (stereo not given), the half-inhibitory concentration (IC50) in assay [1] worked out at 8.53 µM; in assay [2], 12 µM; in assay [3] it was 22.9 µM. For the same compound, the figures for the MIC in assay [4] and in assay [5] were 128 µg/mL and 64 µg/mL, respectively. Further, the outcome in assay [6], in assay [7] and in assay [8] was inactive.

On to `C[C@@H]1O[C@@H]1P(=O)(O)O` [FOSFOMYCIN], for which the IC50 in assay [1] was 0.46 µM; in assay [2] it was 1.36 µM; in assay [3], 1.37 µM. Also, the MIC in assay [4] turned out to be 8 µg/mL (≈ 57.9 µM); in assay [5] it was 16 µg/mL (≈ 116 µM).

On to `Cl.Cl.OCCN1CCN(C2CCc3ccccc3C2)CC1` (stereo not given), for which the concentration for half-maximal inhibition (IC50) in assay [1], in assay [2] and in assay [3] was > 120 µM throughout. For the same compound, the MIC in assay [4] and in assay [5] was > 256 µg/mL in each case.

For the compound `O=C1c2ccccc2CCC1C1CCCCC1` (stereo not given), the concentration for half-maximal inhibition (IC50) in assay [1], in assay [2] and in assay [3] was > 120 µM throughout. The MIC in assay [4] and in assay [5] was > 256 µg/mL throughout.

With `Cl.Cl.O=C1c2ccccc2CCC1N1CCN(CCO)CC1` (stereo not given), the results for the IC50 in assay [1], in assay [2] and in assay [3] were 22.5 µM, 12.5 µM and 16.1 µM, respectively. Moreover, the minimal inhibitory concentration (MIC) in assay [4] was found to be 128 µg/mL; in assay [5], 8 µg/mL. Moreover, the outcome in assay [7] and in assay [8] was inactive.

`COc1cc2c(cc1OC)C(=O)C(N1CCN(Cc3ccccc3)CC1)CC2` (stereo not given): the concentration for half-maximal inhibition (IC50) amounted to 22.6 µM in assay [1], 29 µM in assay [2] and 28.9 µM in assay [3]. In addition, the MIC was > 256 µg/mL in assay [4] and 64 µg/mL (≈ 168 µM) in assay [5]. Besides, the result in assay [7] and in assay [8] was inactive.

As for `Cl.Cl.OCCN1CCN([C@@H]2CCc3ccccc3[C@H]2O)CC1`, the IC50 in assay [1], in assay [2] and in assay [3] was > 120 µM throughout. For the same compound, the MIC in assay [4] and in assay [5] was > 256 µg/mL in each case.
